{"data": "Results gathered from unrelated publications", "PIK3CA E542K": "Phosphatidylinositol 4,5-bisphosphate 3-kinase catalytic subunit alpha isoform (PIK3CA, Homo sapiens, UniProt P42336, E542K)", "PIK3CA M1043I": "Phosphatidylinositol 4,5-bisphosphate 3-kinase catalytic subunit alpha isoform (PIK3CA, Homo sapiens, UniProt P42336, M1043I)", "note": "Lines come from different studies, so protocols differ."}
{"SMILES": "C1=C/COCc2cc(ccc2OCCN2CCCC2)Nc2nccc(n2)-c2cccc(c2)COC/1", "target": "PIK3CA E542K", "observed": "binding", "concentration": "0.1 µM", "measurement": "remaining binding", "value": "68%"}
{"SMILES": "C[C@H]1CC[C@H](n2c3cnccc3c3cnc(Nc4ccc5c(n4)CCN(C(=O)CO)C5)nc32)CC1", "target": "Phosphatidylinositol 4,5-bisphosphate 3-kinase catalytic subunit alpha isoform (PIK3CA, Homo sapiens, UniProt P42336, E545K)", "observed": "cell-free assay", "concentration": "1 µM", "measurement": "remaining signal", "value": "100%"}
{"SMILES": "CO[C@@H]1[C@H](N(C)C(=O)c2ccccc2)C[C@H]2O[C@]1(C)n1c3ccccc3c3c4c(c5c6ccccc6n2c5c31)C(=O)NC4", "target": "PIK3CA M1043I", "observed": "enzyme activity", "mode": "inhibitor", "concentration": "1 µM", "measurement": "inhibition", "value": "1%"}
{"SMILES": "Cc1cc(O)c(-c2ccc([C@@H](C)CN(C)C)cc2)c2c1[nH]c(=O)c1sccc12", "target": "Phosphatidylinositol 4,5-bisphosphate 3-kinase catalytic subunit alpha isoform (PIK3CA, Homo sapiens, UniProt P42336)", "observed": "enzyme activity", "mode": "inhibitor", "concentration": "0.1 µM", "measurement": "inhibition", "value": "-4.62%"}
{"SMILES": "C=CC(=O)N1CCC([C@@H]2CCNc3c(C(N)=O)c(-c4ccc(Oc5ccccc5)cc4)nn32)CC1", "target": "Phosphatidylinositol 4,5-bisphosphate 3-kinase catalytic subunit alpha isoform (PIK3CA, Homo sapiens, UniProt P42336, H1047Y)", "observed": "enzyme activity", "mode": "inhibitor", "concentration": "1 µM", "measurement": "inhibition", "value": "12%"}
{"SMILES": "CCCCC(=O)Nc1ccc(-c2ccc3ncn(CCC)c(=O)c3c2)cn1", "target": "PIK3CA M1043I", "observed": "binding", "method": "competition with immobilised ligand", "concentration": "0.5 µM", "measurement": "remaining binding", "value": "91%"}
{"SMILES": "COc1ccc2[nH]c3c4[nH]c5ccc(OC)cc5c4c4c(c3c2c1)C(=O)NC4=O", "target": "PIK3CA E542K", "observed": "binding", "concentration": "1 µM", "measurement": "remaining binding", "value": "92%"}
{"SMILES": "CC(C)S(=O)(=O)c1ccc2nccc(Nc3ccc4sc(C5CCCC5)nc4c3)c2c1", "target": "Phosphatidylinositol 4,5-bisphosphate 3-kinase catalytic subunit alpha isoform, with p85 (PIK3CA, Homo sapiens, UniProt P42336)", "observed": "enzyme activity", "mode": "inhibitor", "concentration": "1 µM", "measurement": "activity vs control", "value": "98.5%"}
{"SMILES": "Cc1ccc(NC(=O)c2ccnc(C(F)(F)F)c2)cc1-c1cc(OCCO)nc(N2CCOCC2)c1", "target": "Phosphatidylinositol 4,5-bisphosphate 3-kinase catalytic subunit alpha isoform (PIK3CA, Homo sapiens, UniProt P42336, H1047L)", "observed": "binding", "concentration": "1 µM", "measurement": "remaining binding", "value": "98%"}
{"SMILES": "CC#CC(=O)N1CCC[C@H]1c1nc(-c2ccc(C(=O)Nc3ccccn3)cc2)c2c(N)nccn12", "target": "Phosphatidylinositol 4,5-bisphosphate 3-kinase catalytic subunit alpha isoform (PIK3CA, Homo sapiens, UniProt P42336, Q546K)", "observed": "enzyme activity", "mode": "inhibitor", "concentration": "1 µM", "measurement": "inhibition", "value": "38%"}
